Active and inactive are the calls of the source. The rule behind the calls is not given here.
Assays:
Mus musculus [1] = assay: Toxicity in Balb/C mouse assessed as change in body weight at 40 mg/kg, ip administered thrice a week for 2 weeks measured 48 hrs after last dose; assay type: organism-based; parameters: dose 40 mg/kg, route intraperitoneal; settings: in vivo
How it was run: (§1)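 Male Balb/c mice, 6–8 wk, n=4/group, received compound i.p. in PBS (10 ul/g) 3x/wk for 2 wk. Body weight was monitored throughout. At 48 h after the last dose, mice were anesthetized with isoflurane and bled by cardiac puncture. Serum AST, ALT, BUN, bilirubin, glucose and triglycerides were compared with the saline group. ALT rise below 2x normal was counted as absent.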

Mus musculus [2] = assay: Toxicity in Balb/C mouse assessed as change in blood urea nitrogen levels at 40 mg/kg, ip administered thrice a week for 2 weeks measured 48 hrs after last dose; assay type: organism-based; parameters: dose 40 mg/kg, route intraperitoneal; settings: in vivo; how it was run: as §1
Mus musculus [3] = assay: Toxicity in Balb/C mouse assessed as change in serum glucose levels at 40 mg/kg, ip administered thrice a week for 2 weeks measured 48 hrs after last dose; assay type: organism-based; parameters: dose 40 mg/kg, route intraperitoneal; settings: in vivo; how it was run: as §1
BCL1 [4] = assay: Inhibition of PTEN expression in mouse BCL1 cells after 62 hrs by Western blotting; assay type: functional, cell-based; settings: BCL1, 62 h
How it was run: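 BCL1 cells were grown in DMEM with 10% FBS at 37 °C, 5% CO2. Compound was delivered to 2×10^6 cells by electroporation (200 V, 1000 uF, 13 ohms), and cells were harvested 62 h later. Western blot of RIPA lysates used rabbit anti-PTEN and anti-CD40 (1:1000) with HRP secondary and ECL detection. PTEN was normalized to CD40. n=3, mean ± SD.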

Mus musculus [5] = assay: Inhibition of PTEN expression in Balb/C mouse kidney at 40 mg/kg, ip administered thrice a week for 2 weeks measured 48 hrs after last dose by Western blot analysis; assay type: functional, organism-based; parameters: dose 40 mg/kg
How it was run: (§2)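 Male Balb/c mice, 6–8 wk, n=4/group, dosed i.p. in PBS 3x/wk for 2 wk and killed 48 h after the last dose. Tissue was homogenized in RIPA buffer with protease inhibitors, and protein was measured by Lowry assay. Lysates were run on 10% PAGE and blotted to PVDF. Blots were probed with rabbit anti-PTEN (1:1000) and HRP anti-rabbit (1:2500), with ECL detection.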

Mus musculus [6] = assay: Toxicity in Balb/C mouse assessed as change in serum bilirubin levels at 40 mg/kg, ip administered thrice a week for 2 weeks measured 48 hrs after last dose; assay type: organism-based; parameters: dose 40 mg/kg, route intraperitoneal; settings: in vivo; how it was run: as §1
Mus musculus [7] = assay: Toxicity in Balb/C mouse assessed as change in serum triglyceride levels at 40 mg/kg, ip administered thrice a week for 2 weeks measured 48 hrs after last dose; assay type: organism-based; parameters: dose 40 mg/kg, route intraperitoneal; settings: in vivo; how it was run: as §1
Mus musculus [8] = assay: Toxicity in Balb/C mouse assessed as change in serum AST levels at 40 mg/kg, ip administered thrice a week for 2 weeks measured 48 hrs after last dose; assay type: organism-based; parameters: dose 40 mg/kg, route intraperitoneal; settings: in vivo; how it was run: as §1
Mus musculus [9] = assay: Toxicity in Balb/C mouse assessed as change in serum ALT levels at 40 mg/kg, ip administered thrice a week for 2 weeks measured 48 hrs after last dose; assay type: organism-based; parameters: dose 40 mg/kg, route intraperitoneal; settings: in vivo; how it was run: as §1
Mus musculus [10] = assay: Inhibition of PTEN expression in Balb/C mouse liver at 40 mg/kg, ip administered thrice a week for 2 weeks measured 48 hrs after last dose by Western blot analysis; assay type: functional, organism-based; parameters: dose 40 mg/kg; how it was run: as §2
Mus musculus [11] = assay: Inhibition of IR expression in Balb/C mouse liver assessed as reduction in IR-B transcript at 6.0 umol/kg, ip administered thrice a week for 2 weeks measured 48 hrs after last dose […]; assay type: functional, organism-based
How it was run: (§3)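 Male Balb/c mice, n=4 per group, dosed i.p. in PBS and sacrificed 48 h after last dose. Liver, kidney and adipose tissue homogenised at once in 4 M guanidine isothiocyanate, 25 mM EDTA, 50 mM Tris-HCl pH 6. RNA purified on columns and run by fluorescence-based quantitative RT-PCR. Target transcript levels normalised to cyclophilin A and expressed relative to saline-treated controls.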

Mus musculus [12] = assay: Inhibition of IR expression in Balb/C mouse kidney assessed as upregulation of IR-A transcript at 6.0 umol/kg, ip administered thrice a week for 2 weeks measured 48 hrs after last dose […]; assay type: functional, organism-based; how it was run: as §3
Mus musculus [13] = assay: Inhibition of IR expression in Balb/C mouse liver assessed as upregulation of IR-A transcript at 1.5 umol/kg, ip administered thrice a week for 2 weeks measured 48 hrs after last dose by quantitative RT-PCR analysis
Mus musculus [14] = assay: Acute toxicity in Balb/C mouse assessed as change in plasma chemistry at 1.5 to 6.0 umol/kg, ip administered thrice a week for 2 weeks measured 48 hrs after last dose; assay type: organism-based; settings: in vivo
How it was run: (§4)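 Male Balb/c mice aged 6–8 weeks, n=4 per group, dosed i.p. with compound suspended in PBS and filter sterilized, 10 ul/g body weight. Body weight tracked throughout the live phase. Under isoflurane anaesthesia, terminal cardiac-puncture bleed; serum taken for transaminases and other chemistries. Sacrifice by cervical dislocation 48 h after last dose, with liver and spleen weighed at necropsy. Kidneys examined by histopathology.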

Mus musculus [15] = assay: Inhibition of IR expression in Balb/C mouse kidney assessed as upregulation of IR-A transcript at 1.5 umol/kg, ip administered thrice a week for 2 weeks measured 48 hrs after last dose […]; assay type: functional, organism-based; how it was run: as §3
Mus musculus [16] = assay: Acute toxicity in Balb/C mouse assessed as change in liver weight at 1.5 to 6.0 umol/kg, ip administered thrice a week for 2 weeks measured 48 hrs after last dose; assay type: organism-based; settings: in vivo; how it was run: as §4
Mus musculus [17] = assay: Inhibition of IR expression in Balb/C mouse adipose tissue assessed as reduction in IR-B transcript at 6.0 umol/kg, ip administered thrice a week for 2 weeks measured 48 hrs after last dose […]; assay type: functional; how it was run: as §3
Mus musculus [18] = assay: Inhibition of IR expression in Balb/C mouse adipose tissue assessed as upregulation of IR-A transcript at 6.0 umol/kg, ip administered thrice a week for 2 weeks measured 48 hrs after last dose by […]; assay type: functional; how it was run: as §3
Mus musculus [19] = assay: Acute toxicity in Balb/C mouse assessed as change in spleen weight at 1.5 to 6.0 umol/kg, ip administered thrice a week for 2 weeks measured 48 hrs after last dose; assay type: organism-based; settings: in vivo; how it was run: as §4
Mus musculus [20] = assay: Inhibition of IR expression in Balb/C mouse kidney assessed as reduction in IR-B transcript at 1.5 umol/kg, ip administered thrice a week for 2 weeks measured 48 hrs after last dose […]; assay type: functional, organism-based; how it was run: as §3
Mus musculus [21] = assay: Inhibition of IR expression in Balb/C mouse kidney assessed as reduction in IR-B transcript at 6.0 umol/kg, ip administered thrice a week for 2 weeks measured 48 hrs after last dose […]; assay type: functional, organism-based; how it was run: as §3
Mus musculus [22] = assay: Inhibition of IR expression in Balb/C mouse liver assessed as upregulation of IR-A transcript at 6.0 umol/kg, ip administered thrice a week for 2 weeks measured 48 hrs after last dose by quantitative RT-PCR analysis
Mus musculus [23] = assay: Acute toxicity in Balb/C mouse assessed as reduction in body weight at 1.5 to 6.0 umol/kg, ip administered thrice a week for 2 weeks measured 48 hrs after last dose; assay type: organism-based; settings: in vivo; how it was run: as §4
BCL1 [24] = assay: Inhibition of CD40 protein expression in mouse BCL1 cells after 62 hrs by Western blotting; assay type: functional, cell-based; settings: BCL1, 62 h

## COCCO[C@@H]1[C@H](OP(=O)(S)OC[C@H]2O[C@@H](n3cc(C)c(=O)[nH]c3=O)C[C@@H]2OP(=O)(S)OC[C@H]2O[C@@H](n3ccc(N)nc3=O)[C@H](OCCOC)[C@@H]2OP(=O)(S)OC[C@H]2O[C@@H](n3cnc4c(N)ncnc43)[C@H](OCCOC)[C@@H]2OP(=O)(S)OC[C@H]2O[C@@H](n3cnc4c(=O)[nH]c(N)nc43)[C@H](OCCOC)[C@@H]2OP(=O)(S)OC[C@H]2O[C@@H](n3ccc(N)nc3=O)[C@H](OCCOC)[C@@H]2OP(=O)(S)OC[C@H]2O[C@@H](n3cnc4c(N)ncnc43)[C@H](OCCOC)[C@@H]2OP(=O)(S)OC[C@H]2O[C@@H](n3ccc(N)nc3=O)[C@H](OCCOC)[C@@H]2OP(=O)(S)OC[C@H]2O[C@@H](n3cnc4c(N)ncnc43)[C@H](OCCOC)[C@@H]2OP(=O)(S)OC[C@H]2O[C@@H](n3cc(C)c(=O)[nH]c3=O)C[C@@H]2OP(=O)(S)OC[C@H]2O[C@@H](n3ccc(N)nc3=O)[C@H](OCCOC)[C@@H]2OP(=O)(S)OC[C@H]2O[C@@H](n3cc(C)c(=O)[nH]c3=O)C[C@@H]2OP(=O)(S)OC[C@H]2O[C@@H](n3cnc4c(N)ncnc43)[C@H](OCCOC)[C@@H]2OP(=O)(S)OC[C@H]2O[C@@H](n3ccc(N)nc3=O)[C@H](OCCOC)[C@@H]2OP(=O)(S)OC[C@H]2O[C@@H](n3cnc4c(N)ncnc43)[C@H](OCCOC)[C@@H]2OP(=O)(S)OC[C@H]2O[C@@H](n3cnc4c(N)ncnc43)[C@H](OCCOC)[C@@H]2OP(=O)(S)OC[C@H]2O[C@@H](n3cnc4c(=O)[nH]c(N)nc43)[C@H](OCCOC)[C@@H]2OP(=O)(S)OC[C@H]2O[C@@H](n3cnc4c(N)ncnc43)[C@H](OCCOC)[C@@H]2OP(=O)(S)OC[C@H]2O[C@@H](n3cnc4c(N)ncnc43)[C@H](OCCOC)[C@@H]2OP(=O)(S)OC[C@H]2O[C@@H](n3cnc4c(N)ncnc43)[C@H](OCCOC)[C@@H]2O)[C@@H](CO)O[C@H]1n1ccc(N)nc1=O (some centres undefined)
Mus musculus [1]
  Activity: Non-toxic
Mus musculus [2]
  Activity: Non-toxic
Mus musculus [3]
  Activity: Non-toxic
BCL1 [4]
  IC50: 1 µM
Mus musculus [5]
  inhibition: inactive
Mus musculus [6]
  Activity: Non-toxic
Mus musculus [7]
  Activity: Non-toxic
Mus musculus [8]
  Activity: Non-toxic
Mus musculus [9]
  Activity: Non-toxic
Mus musculus [10]
  inhibition: inactive

## COCCO[C@@H]1[C@H](OP(=O)(S)OC[C@H]2O[C@@H](n3cnc4c(N)ncnc43)[C@H](OCCOC)[C@@H]2O)[C@@H](COP(=O)(S)O[C@H]2[C@@H](OCCOC)[C@H](n3ccc(N)nc3=O)O[C@@H]2COP(=O)(S)O[C@H]2[C@@H](OCCOC)[C@H](n3cnc4c(N)ncnc43)O[C@@H]2COP(=O)(S)O[C@H]2[C@@H](OCCOC)[C@H](n3ccc(N)nc3=O)O[C@@H]2COP(=O)(S)O[C@H]2[C@@H](OCCOC)[C@H](n3cnc4c(=O)[nH]c(N)nc43)O[C@@H]2COP(=O)(S)O[C@H]2[C@@H](OCCOC)[C@H](n3cnc4c(=O)[nH]c(N)nc43)O[C@@H]2COP(=O)(S)O[C@H]2[C@@H](OCCOC)[C@H](n3ccc(N)nc3=O)O[C@@H]2COP(=O)(S)O[C@H]2C[C@H](n3cc(C)c(=O)[nH]c3=O)O[C@@H]2COP(=O)(S)O[C@H]2[C@@H](OCCOC)[C@H](n3ccc(N)nc3=O)O[C@@H]2COP(=O)(S)O[C@H]2[C@@H](OCCOC)[C@H](n3ccc(N)nc3=O)O[C@@H]2COP(=O)(S)O[C@H]2C[C@H](n3cc(C)c(=O)[nH]c3=O)O[C@@H]2COP(=O)(S)O[C@H]2[C@@H](OCCOC)[C@H](n3cnc4c(=O)[nH]c(N)nc43)O[C@@H]2COP(=O)(S)O[C@H]2C[C@H](n3cc(C)c(=O)[nH]c3=O)O[C@@H]2COP(=O)(S)O[C@H]2[C@@H](OCCOC)[C@H](n3ccc(N)nc3=O)O[C@@H]2COP(=O)(S)O[C@H]2[C@@H](OCCOC)[C@H](n3cnc4c(N)ncnc43)O[C@@H]2COP(=O)(S)O[C@H]2C[C@H](n3cc(C)c(=O)[nH]c3=O)O[C@@H]2COP(=O)(S)O[C@H]2[C@@H](OCCOC)[C@H](n3ccc(N)nc3=O)O[C@@H]2COP(=O)(S)O[C@H]2[C@@H](OCCOC)[C@H](n3ccc(N)nc3=O)O[C@@H]2COP(=O)(S)O[C@H]2[C@@H](OCCOC)[C@H](n3cnc4c(N)ncnc43)O[C@@H]2CO)O[C@H]1n1ccc(N)nc1=O (some centres undefined)
Mus musculus [11]
  Activity: Active
Mus musculus [12]
  Activity: Active
Mus musculus [13]
  Activity: Active
Mus musculus [14]
  Activity: Non-toxic
Mus musculus [15]
  Activity: Active
Mus musculus [16]
  Activity: Non-toxic
Mus musculus [17]
  Activity: Active
Mus musculus [18]
  Activity: Active
Mus musculus [19]
  Activity: Non-toxic
Mus musculus [20]
  Activity: inactive
Mus musculus [21]
  Activity: inactive
Mus musculus [22]
  Activity: Active
Mus musculus [23]
  Activity: Non-toxic

## Cc1cn(CC(=O)N(CCNC(=O)CN(CCNC(=O)CN(CCNC(=O)CN(CCNC(=O)CN(CCNC(=O)CN(CCNC(=O)CN(CCNC(=O)CN(CCNC(=O)CN(CCNC(=O)CN(CCNC(=O)CN(CCNC(=O)CN(CCN)C(=O)Cn2ccc(N)nc2=O)C(=O)Cn2cnc3c(N)ncnc32)C(=O)Cn2ccc(N)nc2=O)C(=O)Cn2cnc3c(N)ncnc32)C(=O)Cn2cnc3c(=O)[nH]c(N)nc32)C(=O)Cn2cnc3c(N)ncnc32)C(=O)Cn2cc(C)c(=O)[nH]c2=O)C(=O)Cn2cnc3c(=O)[nH]c(N)nc32)C(=O)Cn2cnc3c(N)ncnc32)C(=O)Cn2ccc(N)nc2=O)C(=O)Cn2cnc3c(N)ncnc32)CC(=O)NCCN(CC(=O)NCCN(CC(=O)NCCN(CC(=O)N[C@@H](CCCCN)C(N)=O)C(=O)Cn2cnc3c(=O)[nH]c(N)nc32)C(=O)Cn2cnc3c(N)ncnc32)C(=O)Cn2cc(C)c(=O)[nH]c2=O)c(=O)[nH]c1=O
BCL1 [24]
  IC50: 0.9 µM

— ChEMBL document CHEMBL1155469, “Peptide nucleic acids conjugated to short basic peptides show improved pharmacokinetics and antisense activity in adipose tissue” (J Med Chem, 2010)
